H9c2 protect – cardioprotection against H2O2-induced cell death, primary screen, uHTS, H9c2 cells, ATPLite luminescence | H9c2 cardiomyocytes, H2O2 injury protection, 2 h | protection from H2O2 cell death, % at 20 µM | 0.63% of 360,000 active;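 active = compounds giving at least 50% protection of heart cells from peroxide-induced death in the single-dose screen, raw or plate-pattern-corrected value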
MIN6 prolif – inducers of MIN6 beta-cell proliferation, primary screen, ATP luminescence, uHTS. AID 2380, 2010. 0.29% of 330,000 active. proliferation, % at 10 µM. MIN6 cells proliferation, ATPlite luminescence, 48 h; cells starved in 0.2% serum; 100% = growth in 10% serum;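 active = compounds whose signal lies at least 3.5 SD above the mean of all wells on their plate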
CRFR2-BP antag – antagonists of CRF-BP/CRF-R2 complex, primary screen, cell-based, HEK293, calcium dye fluorescence, uHTS; inhibition, % at 11.8 µM; 0.59% of 350,000 active; CRF-induced calcium fluorescence;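 active = inhibition of the ligand-induced calcium signal above about 50% at the single tested concentration, limit read from the data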
hiPSC survival – enhancers of single-cell hiPSC survival, primary screen, ATPlite luminescence; 100% = ROCK inhibitor wells, 0% = DMSO; survival enhancement, % at 20 µM; 0.044% of 360,000 active; in the data active = survival enhancement above about 18%;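 note: cells exposed to compounds for 16 hours before the ATP read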
CRFBP-R2 agonist – agonists of CRF-BP/CRF-R2 complex, primary screen, cell-based, HEK293, calcium dye fluorescence, uHTS; CRF-binding protein / CRF receptor 2 complex (human); calcium dye fluorescence (FLIPR); percent of saturating CRF peptide response; activation, % at 13.2 µM; 0.46% of 350,000 active;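 active = activation of at least 50%, plus an integration ratio under a set limit after plate pattern correction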
UCH37 inh – inhibitors of human UCH37 deubiquitinase, primary screen, biochemical, Ub-AMC cleavage, fluorescence; Ubiquitin carboxyl-terminal hydrolase isozyme L5 (Homo sapiens), Q9Y5K5; purified proteasome/UCH37; inhibition, % (test concentration not listed); 0.33% of 330,000 active;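 active = mean inhibition over replicate wells above about 20%, limit read from the data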
Target sequence (Q9Y5K5 whole entry, looked up): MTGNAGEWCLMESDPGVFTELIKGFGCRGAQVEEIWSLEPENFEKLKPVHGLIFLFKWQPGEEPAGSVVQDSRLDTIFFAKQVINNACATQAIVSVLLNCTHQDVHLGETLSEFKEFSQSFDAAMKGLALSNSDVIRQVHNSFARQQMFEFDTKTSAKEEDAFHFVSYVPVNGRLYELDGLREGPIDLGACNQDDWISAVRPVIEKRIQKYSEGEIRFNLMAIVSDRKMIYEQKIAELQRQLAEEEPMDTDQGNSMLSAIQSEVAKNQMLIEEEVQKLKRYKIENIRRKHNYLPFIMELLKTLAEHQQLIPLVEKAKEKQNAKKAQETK
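System: Proteasome-associated human UCH37 deubiquitinase; Input: 0.15 nM proteasome in added enzyme buffer; Also added: Ub-AMC substrate from 1 µM stock; Incubation: 30 min compound-proteasome preincubation then 25 min substrate reaction, room temperature; Detection: fluorescence, ex 355 nm, em 460 nm; Read-out: % inhibition of Ub-AMC cleavage fluorescence; Benchmarks: no-proteasome and no-compound wells.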
Large screens that a line does not name were inactive; ! = not active in a repeat. In the library only some 2.1% were active in any assay of this set; here they are far more common.

COc1cccc(/C=N/Nc2nc3ccccc3n3cnnc23)c1O	none (no result: UCH37 inh)
O=C(c1ccc(COc2ccccc2Cl)o1)N1CCN(Cc2ccc3c(c2)OCO3)CC1	CRFR2-BP antag 60!
O=C(CCCCC(=O)NN=Cc1ccccc1O)NN=Cc1ccccc1O	H9c2 protect 60.5 (no result: MIN6 prolif)
O=S(=O)(NCC1(N2CCOCC2)CCCCC1)c1ccccc1Cl	none
N#C/C(=C\c1ccc(O)c(O)c1)C(=O)Nc1ccccc1	H9c2 protect 55.4
N#C/C(=C\c1ccc(O)c(O)c1)C(=O)Nc1cccc2ncccc12	H9c2 protect 55.0 (no result: UCH37 inh)
CCOC(=O)c1ccc(-c2ccc3ncnc(NCc4csc(C)n4)c3c2)o1	H9c2 protect 68.1 (no result: MIN6 prolif, CRFR2-BP antag, CRFBP-R2 agonist, UCH37 inh)
CCOc1ccc(C=NNC(=O)c2cc3c(OC)cc(OC)cc3[nH]2)cc1OC	none (no result: H9c2 protect, MIN6 prolif, CRFR2-BP antag, hiPSC survival, CRFBP-R2 agonist)
Cc1cc([N+](=O)[O-])nn1CC(=O)N/N=C/c1ccccc1O	H9c2 protect 57.8 (no result: UCH37 inh)
COc1ccc(C2N(Cc3ccccc3)CC(=O)N2/N=C(\C)c2ccccc2)cc1 (stereo not drawn)	CRFR2-BP antag 80.7 (no result: UCH37 inh)
COCCNC(=S)N1CCc2cc(OC)c(OC)cc2C1COc1ccc(C(C)C)cc1 (stereo not drawn)	CRFR2-BP antag 50
Cc1ccc(C=NNC(=O)c2nnn(-c3nonc3N)c2-c2cccs2)cc1	none (no result: H9c2 protect, MIN6 prolif, CRFR2-BP antag, hiPSC survival, CRFBP-R2 agonist)
C[C@H](CO)N1C[C@H](C)[C@@H](CN(C)C(=O)c2ccc3ccn(C)c3c2)OCc2cn(nn2)CCCC1=O	CRFR2-BP antag 63 (no result: MIN6 prolif, UCH37 inh)
COc1ccc(-c2csc(C(C#N)=C(O)CSc3nccn3C)n2)cc1OC	H9c2 protect 57 (no result: MIN6 prolif)
Oc1ccc(Br)cc1C=Nc1ccc(Cl)cc1	H9c2 protect 50.0
COc1ccccc1-c1cc(NC=O)c2ncc(-c3cccc(C(=O)N(C)C)c3)n2c1	none (no result: MIN6 prolif, CRFR2-BP antag, CRFBP-R2 agonist, UCH37 inh)
O=C1c2ccc(Cl)cc2S(=O)(=O)c2cccc(C(=O)N3CCN(c4ncc(Br)cn4)CC3)c21	none
Cn1c(SCC(=O)N2CCCc3ccccc32)nc2cccnc21	CRFR2-BP antag 56
O=C1c2ccccc2S(=O)(=O)c2cc(C(=O)N(c3ccccn3)c3ccccn3)ccc21	CRFBP-R2 agonist 173
CC[C@H]1OC(=O)[C@H](C)[C@@H](O[C@H]2C[C@@](C)(OC)[C@@H](O)[C@H](C)O2)[C@H](C)[C@@H](O[C@@H]2O[C@H](C)C[C@H](N(C)C)[C@H]2O)[C@](C)(O)C[C@@H](C)CN(C)[C@H](C)[C@@H](O)[C@]1(C)O	none
O=C(O)CCn1cc(C=NO)c(-c2cccc([N+](=O)[O-])c2)n1	none (no result: H9c2 protect, MIN6 prolif, CRFR2-BP antag, hiPSC survival, CRFBP-R2 agonist)
COc1cccc(/C=N/NC(=O)CSCC(=O)Nc2ccccc2)c1O	H9c2 protect 55 (no result: UCH37 inh)
C#CCOCCOCCOCCNc1nc(N2CCN(C(=O)CCCCCCCCCCNC(=O)[C@H](CCCCN)n3cc(C[C@@H](C)CC)nn3)CC2)nc(N2CCN(C(=O)CCCCCCCCCCNC(=O)[C@H](CCCCN)n3cc(C[C@@H](C)CC)nn3)CC2)n1	CRFBP-R2 agonist 91.5 (no result: MIN6 prolif, UCH37 inh)
CCN(CC)C(=O)CSc1ncnc2c1nnn2-c1ccc(F)cc1	none
CC(C)N1CCc2c(sc(NC(=O)c3cc4cc([N+](=O)[O-])ccc4s3)c2C(N)=O)C1	CRFBP-R2 agonist 134
COc1ccccc1C(=O)NCC(=O)NN=Cc1cccc(Cl)c1	none (no result: H9c2 protect, MIN6 prolif, CRFR2-BP antag, hiPSC survival, CRFBP-R2 agonist)
Cc1ccc2c(COC(=O)C3=COCCO3)cc(=O)oc2c1	hiPSC survival 23 (no result: MIN6 prolif)
COc1cccc(C=Nn2c(SC)nnc2-c2ccccc2)c1OC	none (no result: H9c2 protect, MIN6 prolif, CRFR2-BP antag, hiPSC survival, CRFBP-R2 agonist)
CC(C)N1CCc2c(sc(NC(=O)c3ccco3)c2C(N)=O)C1	none
COc1cc2nc(/C=C/c3ccc(N(C)C)cc3)sc2cc1SC	CRFBP-R2 agonist 331.7 (no result: MIN6 prolif)
COc1ccc(-c2ccc3c(c2)S(=O)(=O)c2cccc(C(=O)N4CCN(c5c(Cl)cncc5Cl)CC4)c2C3=O)cc1OC	H9c2 protect 66.4
CC(=NNS(C)(=O)=O)c1ccc(C)cc1	none (no result: H9c2 protect, MIN6 prolif, CRFR2-BP antag, hiPSC survival, CRFBP-R2 agonist)
Cc1ccc(NN2C(=O)C=C(c3ccc(Cl)cc3)C2=O)cc1	CRFBP-R2 agonist 61 (no result: UCH37 inh)
COc1cccc(C=NNC(=O)C(=O)NN=Cc2cccc(OC)c2OC)c1OC	none (no result: H9c2 protect, MIN6 prolif, CRFR2-BP antag, hiPSC survival, CRFBP-R2 agonist)
COc1ccc(CCn2c(=N)c(C(=O)NCCN3CCOCC3)cc3c(=O)n4cccc(C)c4nc32)cc1OC	H9c2 protect 61.3
COc1ccccc1/C=C/C=NNC(=O)Cc1cccn1C	none (no result: H9c2 protect, MIN6 prolif, CRFR2-BP antag, hiPSC survival, CRFBP-R2 agonist)

Compound activity from PubChem BioAssay.
